Laboratory results published in ChEMBL document CHEMBL2331224 (J Med Chem, 2013).
pEC50: −log10 of the molar value. Active and inactive are the calls of the source. No cut-off for these calls is given here.

Tests used:
[1] = biological target: Retinoic acid receptor RXR-alpha/oxysterols receptor LXR-alpha (Homo sapiens) (UniProt P19793+Q13133); experiment: Transactivation of LXRalpha/RXRalpha (unknown origin) by luciferase reporter gene assay relative to carba-T0901317; assay type: protein-complex assay
How it was run: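 Heterodimer reporter in COS-1 cells co-transfected with RXRα (0.5 μg), partner receptor (LXRα for line 2, PPARγ for line 3; 0.5 μg), partner response element-luciferase (4.0 μg), and SEAP. Compound (DMSO below 1%) with ~2.0 × 10⁴ cells/well, 18 h, 37 °C; luciferase normalized to SEAP; triplicate, three runs.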

[2] = biological target: T1, Retinoic acid receptor RXR-beta (Homo sapiens) (UniProt P28702); experiment: Partial agonist activity at RXRbeta (unknown origin) by luciferase reporter gene assay relative to LGD1069
T1 sequence (whole entry): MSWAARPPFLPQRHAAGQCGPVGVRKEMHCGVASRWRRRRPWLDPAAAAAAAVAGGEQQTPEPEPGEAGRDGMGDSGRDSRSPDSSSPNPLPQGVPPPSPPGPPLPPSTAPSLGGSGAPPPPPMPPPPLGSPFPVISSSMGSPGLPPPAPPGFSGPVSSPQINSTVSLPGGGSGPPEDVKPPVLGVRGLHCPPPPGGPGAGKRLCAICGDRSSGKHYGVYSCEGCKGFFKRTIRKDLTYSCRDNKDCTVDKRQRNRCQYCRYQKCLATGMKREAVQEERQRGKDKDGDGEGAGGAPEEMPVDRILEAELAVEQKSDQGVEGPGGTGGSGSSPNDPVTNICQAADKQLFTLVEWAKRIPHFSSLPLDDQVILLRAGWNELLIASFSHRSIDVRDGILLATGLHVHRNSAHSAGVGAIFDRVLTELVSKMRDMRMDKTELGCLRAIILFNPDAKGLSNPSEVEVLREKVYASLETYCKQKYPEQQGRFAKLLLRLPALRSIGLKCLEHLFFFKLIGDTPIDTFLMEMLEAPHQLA

[3] = biological target: T2, Oxysterols receptor LXR-alpha (Homo sapiens) (UniProt Q13133); experiment: Transactivation of LXRalpha (unknown origin) by luciferase reporter gene assay relative to carba-T0901317
T2 sequence (whole entry): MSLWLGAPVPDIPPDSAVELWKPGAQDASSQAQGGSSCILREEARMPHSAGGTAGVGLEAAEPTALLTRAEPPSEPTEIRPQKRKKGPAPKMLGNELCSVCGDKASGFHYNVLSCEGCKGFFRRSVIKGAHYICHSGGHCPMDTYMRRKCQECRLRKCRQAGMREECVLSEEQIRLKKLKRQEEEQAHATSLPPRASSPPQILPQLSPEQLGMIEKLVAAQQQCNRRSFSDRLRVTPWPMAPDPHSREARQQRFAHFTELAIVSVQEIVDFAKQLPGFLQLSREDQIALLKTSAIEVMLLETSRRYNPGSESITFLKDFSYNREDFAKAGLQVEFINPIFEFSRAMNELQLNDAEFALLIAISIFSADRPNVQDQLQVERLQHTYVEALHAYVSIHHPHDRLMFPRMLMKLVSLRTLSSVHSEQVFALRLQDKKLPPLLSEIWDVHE
How it was run: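 Heterodimer luciferase assay in COS-1 cells cotransfected with RXRα (0.5 μg), partner receptor (PPARγ or LXRα, 0.5 μg) and partner response element reporter (4.0 μg), plus SEAP. Compound (DMSO below 1%) was added with seeding at about 2.0 × 10⁴ cells/well, then 18 h at 37 °C, 5% CO2. Luciferase was normalized to SEAP. Triplicates, three runs.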

[4] = test system: Mus musculus; experiment: Toxicity against KKAy mouse assessed as total cholesterol level at 10 mg/kg/day, po for 14 days (reference value: 153.2 +/- 11.1 mg/dL); assay type: organism-based; design: route oral; conditions: in vivo, 336 h
[5] = biological target: T3, Retinoic acid receptor RXR-alpha (Homo sapiens, UniProt P19793); experiment: Partial agonist activity at RXRalpha (unknown origin) expressed in COS1 cells after 18 hrs by luciferase reporter gene assay; assay type: cell-based, COS-1
T3 sequence (P19793 whole entry): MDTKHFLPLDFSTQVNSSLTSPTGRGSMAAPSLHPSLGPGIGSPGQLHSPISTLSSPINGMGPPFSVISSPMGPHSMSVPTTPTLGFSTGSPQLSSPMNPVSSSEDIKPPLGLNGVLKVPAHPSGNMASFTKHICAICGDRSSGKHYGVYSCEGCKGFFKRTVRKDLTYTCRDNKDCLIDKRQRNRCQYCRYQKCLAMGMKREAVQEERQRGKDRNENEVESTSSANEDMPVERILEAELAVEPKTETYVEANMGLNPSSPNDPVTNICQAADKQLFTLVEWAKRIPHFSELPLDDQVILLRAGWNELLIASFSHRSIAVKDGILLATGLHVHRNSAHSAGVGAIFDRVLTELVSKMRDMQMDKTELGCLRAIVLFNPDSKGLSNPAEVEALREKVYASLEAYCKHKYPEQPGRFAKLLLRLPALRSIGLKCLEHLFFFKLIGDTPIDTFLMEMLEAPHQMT
How it was run: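 COS-1 cells in DMEM with 10% FBS at 37 °C, 5% CO2, transfected with RXRα, an RXR-response-element luciferase reporter and a SEAP background vector. Cells were seeded at about 2.0 × 10⁴ per well with compound (DMSO below 1%) for 18 h. Luciferase was normalized to SEAP and expressed relative to 1 μM reference RXR full agonist as 100%. EC50 came from full dose-response curves. Triplicates, at least three experiments.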

[6] = biological target: T4, Retinoic acid receptor RXR-alpha (Mus musculus) (UniProt P28700); experiment: Partial agonist activity at mouse RXRalpha expressed in COS1 cells by luciferase reporter gene assay relative to bexarotene; assay type: cell-based; conditions: COS-1
T4 sequence (whole entry): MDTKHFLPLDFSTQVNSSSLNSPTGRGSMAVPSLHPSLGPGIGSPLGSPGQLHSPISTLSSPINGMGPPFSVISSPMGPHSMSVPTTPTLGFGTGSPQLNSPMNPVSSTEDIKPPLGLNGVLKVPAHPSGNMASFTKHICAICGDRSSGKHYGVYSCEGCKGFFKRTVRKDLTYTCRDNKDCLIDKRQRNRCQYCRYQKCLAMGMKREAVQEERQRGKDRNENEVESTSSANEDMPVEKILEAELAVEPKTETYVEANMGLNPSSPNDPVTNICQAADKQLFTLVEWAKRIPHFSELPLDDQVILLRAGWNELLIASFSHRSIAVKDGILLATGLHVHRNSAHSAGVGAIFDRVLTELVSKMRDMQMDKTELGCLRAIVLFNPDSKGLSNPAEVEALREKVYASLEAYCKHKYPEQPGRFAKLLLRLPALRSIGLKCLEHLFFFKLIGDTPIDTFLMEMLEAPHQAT

[7] = test system: Mus musculus; experiment: Toxicity in ICR mouse assessed as development of hepatomegaly at 30 mg/kg/day, po for 7 days; assay type: organism-based; design: route oral; conditions: in vivo, 168 h
How it was run: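 Male ICR mice, 6−7 weeks old, four per cage, grouped by body weight. Oral 30 mg/kg or vehicle (1% ethanol/0.5% CMC in water, 10 mL/kg) once daily for 7 days, body weight recorded daily. After overnight fasting, mice were weighed under ether, and liver was removed and weighed. Serum was analysed on a dry-chemistry analyser for TG, TCHO, ALP, CRE, BUN and other markers. n = 7−23, ANOVA.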

In the case of Cc1cc2c(cc1-n1c(C(F)(F)F)nc3cc(C(=O)O)ccc31)C(C)(C)CCC2(C)C, the Activity [1] was “Active”, the Activity [2] was “Active” and the Activity [3] was “Active”. For the same compound, the Activity [4] was 155.3 mg/dL, the pEC50 [5] was 7.82 and the Activity [6] was “Active”. For the same compound, the Activity [7] was “Toxic”.
